Paper PMC2852926 (The Journal of Biological Chemistry, 2010)
Entries after “also recorded” stand apart in the source; their conditions may differ. Like-named read-outs stand apart in the source and are kept apart here.

Columns and labels:
human CMBL [1] = target: T1, human CMBL (Homo sapiens, UniProt Q96DG6); assay type: biochemical
T1 sequence (Q96DG6 1-245): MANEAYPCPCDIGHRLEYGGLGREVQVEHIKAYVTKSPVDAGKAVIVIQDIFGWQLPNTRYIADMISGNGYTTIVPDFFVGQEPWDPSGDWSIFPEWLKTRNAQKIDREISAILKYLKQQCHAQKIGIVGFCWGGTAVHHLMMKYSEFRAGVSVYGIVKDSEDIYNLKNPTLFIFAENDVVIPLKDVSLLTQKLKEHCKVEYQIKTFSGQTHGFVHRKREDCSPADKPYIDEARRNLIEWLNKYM

[2] = test system: OM-hydrolyzing activity in human intestinal cytosol; assay type: biochemical
[3] = test system: OM-hydrolyzing activity in human liver cytosol; assay type: biochemical
[4] = test system: OM-hydrolyzing activity in human plasma; assay: Effect of esterase inhibitors on OM-hydrolyzing activity in human plasma; assay type: biochemical; conditions: OM 250 μM, 5 min
Outline: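 Human plasma, diluted to 2.5 mg protein/ml, incubated 5 min with OM substrate (250 μM) plus one esterase inhibitor: BNPP, DFP, PCMB, eserine or PMSF at 1000 μM, or EDTA at 500 μM. Olmesartan formed was quantified by reversed-phase C18 HPLC with UV at 254 nm. Activity was expressed as formation rate. Means of duplicate determinations.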

human CMBL [5] = target: T1, human CMBL; assay: Hydrolysis of medoxomil prodrugs by recombinant CMBL; assay type: in vitro ADME; conditions: CMBL-transfected mammalian cell lysate, pH 7.4, 37 °C
[6] = OM hydrolysis in human liver cytosol, kinetic analysis; assay type: in vitro ADME
Outline: (§1)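 Commercial human liver or intestinal subcellular fractions were incubated in 10 mM potassium phosphate (pH 7.4) at 37 °C with OM at 7.81–1000 μM. Protein was 0.05 mg/ml for liver and intestinal cytosols, 0.5 mg/ml for liver microsomes and 0.25 mg/ml for intestinal microsomes. Olmesartan was measured by C18 HPLC-UV at 254 nm, net of buffer-control hydrolysis. Km and Vmax came from nonlinear least-squares Michaelis–Menten fits of triplicates.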

[7] = Prodrug in portal or circulating blood of rats; assay type: in vivo; conditions: data not shown
[8] = OM hydrolysis in human liver microsomes, kinetic analysis; assay type: in vitro ADME
Outline: as §1

[9] = OM hydrolysis in human intestinal cytosol, kinetic analysis; assay type: in vitro ADME
Outline: as §1

plasma albumin = conditions: cited from earlier work
[10] = OM hydrolysis in human intestinal microsomes, kinetic analysis; assay type: in vitro ADME
Outline: as §1

human plasma PON1 = conditions: cited from earlier work
human CMBL [11] = target: T1, human CMBL; assay: Hydrolysis of typical esterase substrates by recombinant CMBL; assay type: biochemical; conditions: substrate 1 mM, CMBL-transfected cell lysate 0.05 mg protein/ml
human CMBL [12] = target: T1, human CMBL; assay: Ulifloxacin formation from prulifloxacin by recombinant CMBL; assay type: in vitro ADME; conditions: HEPES pH 7.4, 37 °C, CMBL-transfected mammalian cell lysate

**Q.** With O=[N+]([O-])c1ccc(OP(=O)(O)Oc2ccc([N+](=O)[O-])cc2)cc1 [BNPP, Bis-p-nitrophenylphosphate] as the compound, how does the “Inhibition of OM-hydrolyzing activity” value (human CMBL [1]) read?
**A.** ~50%

**Q.** What about the “Inhibition of OM-hydrolyzing activity” value [2] of the same compound?
**A.** partially inhibited

**Q.** And the “Inhibition of OM-hydrolyzing activity” value [3]?
**A.** partially inhibited

**Q.** With O=C(O)CN(CCN(CC(=O)O)CC(=O)O)CC(=O)O [EDTA] as the compound, how does the “Inhibition of OM-hydrolyzing activity” value (human CMBL [1]) read?
**A.** no inhibition

**Q.** What about the “Inhibition of OM-hydrolyzing activity” value [2] of the same compound?
**A.** not inhibited

**Q.** And the “Inhibition of OM-hydrolyzing activity” value [3]?
**A.** not inhibited

**Q.** What about the “Inhibition of OM-hydrolyzing activity” value ([4]; inhibitor 500 μM) of the same compound?
**A.** almost completely inhibited

**Q.** Which “Hydrolysis by recombinant CMBL” value (human CMBL [5]) does the source give for Cc1oc(=O)oc1COC(=O)C1=C([C@H]2CCCO2)S[C@@H]2[C@@H]([C@@H](C)O)C(=O)N12 [Faropenem medoxomil] here?
**A.** readily hydrolyzed

**Q.** Which “Hydrolysis by recombinant CMBL” value (human CMBL [5]) does the source give for Cc1oc(=O)oc1COC(=O)[C@@H]1N2C(=O)[C@@H](NC(=O)[C@H](N)c3ccccc3)[C@H]2SC1(C)C [Lenampicillin] here?
**A.** readily hydrolyzed

**Q.** Which Vmax ([6]; Liver cytosol, mean ± S.E.) does the source give for CCCc1nc(C(C)(C)O)c(C(=O)OCc2oc(=O)oc2C)n1Cc1ccc(-c2ccccc2-c2nnn[nH]2)cc1 [Olmesartan medoxomil] here?
**A.** 19.7 ± 0.8 nmol/min/mg protein

**Q.** And the Km ([6]; human, liver cytosol, pH 7.4)?
**A.** 160 ± 19 µM

**Q.** And the “Prodrug detected in portal or circulating blood” value [7]?
**A.** no prodrug was detected

**Q.** And the Vmax ([8]; Liver microsomes, mean ± S.E.)?
**A.** 15.0 ± 0.3 nmol/min/mg protein

**Q.** What about the Km ([8]; human, liver microsomes, pH 7.4) of the same compound?
**A.** 481 ± 23 µM

**Q.** And the Vmax ([9]; Intestinal cytosol, mean ± S.E.)?
**A.** 45.1 ± 2.0 nmol/min/mg protein

**Q.** What about the Km ([9]; human, intestinal cytosol, pH 7.4) of the same compound?
**A.** 193 ± 24 µM

**Q.** And the “Hydrolysis by plasma albumin” value (plasma albumin)?
**A.** capable of hydrolyzing

**Q.** What about the Vmax ([10]; Intestinal microsomes, mean ± S.E.) of the same compound?
**A.** 6.76 ± 0.11 nmol/min/mg protein

**Q.** And the Km ([10]; human, intestinal microsomes, pH 7.4)?
**A.** 236 ± 10 µM

**Q.** What about the “Hydrolysis by PON1” value (human plasma PON1; listed as OM) of the same compound?
**A.** capable of hydrolyzing; also recorded: hydrolyze

**Q.** Which results are given for O=C(O)c1cc[c]([Hg][Cl])cc1 [PCMB, p-chloromercuribenzoate]?
**A.** Inhibition of OM-hydrolyzing activity (human CMBL [1]): almost completely inhibited; Inhibition of OM-hydrolyzing activity [2]: strongly inhibited; Inhibition of OM-hydrolyzing activity [3]: strongly inhibited; Inhibition of OM-hydrolyzing activity ([4]; inhibitor 1000 μM): almost completely inhibited

**Q.** For O=S(=O)(F)Cc1ccccc1 [PMSF, Phenylmethylsulfonyl fluoride], which “Inhibition of OM-hydrolyzing activity” value (human CMBL [1]) is on record?
**A.** no inhibition

**Q.** What about the “Inhibition of OM-hydrolyzing activity” value [2] of the same compound?
**A.** not inhibited

**Q.** And the “Inhibition of OM-hydrolyzing activity” value [3]?
**A.** not inhibited

**Q.** Which “Hydrolysis by recombinant CMBL” value (human CMBL [11]) does the source give for CC(=O)SCC[N+](C)(C)C.[I-] [acetylthiocholine iodide] here?
**A.** does not hydrolyze

**Q.** For CNC(=O)Oc1ccc2c(c1)[C@]1(C)CCN(C)[C@@H]1N2C [eserine], which “Inhibition of OM-hydrolyzing activity” value (human CMBL [1]) is on record?
**A.** no inhibition

**Q.** And the “Inhibition of OM-hydrolyzing activity” value [2]?
**A.** not inhibited

**Q.** What about the “Inhibition of OM-hydrolyzing activity” value [3] of the same compound?
**A.** not inhibited

**Q.** Which “Hydrolysis by recombinant CMBL” value (human CMBL [11]) does the source give for CC(=O)Oc1ccc([N+](=O)[O-])cc1 [p-nitrophenyl acetate] here?
**A.** does not hydrolyze

**Q.** With CC(=O)Oc1ccccc1 [phenyl acetate] as the compound, how does the “Hydrolysis by recombinant CMBL” value (human CMBL [11]) read?
**A.** does not hydrolyze

**Q.** Which results are given for Cc1oc(=O)oc1CN1CCN(c2cc3c(cc2F)c(=O)c(C(=O)O)c2n3C(C)S2)CC1 (centres unmarked) [prulifloxacin]?
**A.** Enzymatic hydrolysis by recombinant human CMBL (human CMBL [12]): not enzymatically hydrolyzed; also recorded: not hydrolyzed at all; Hydrolysis by PON1 (human plasma PON1): hydrolyze
